Screens: PubChem, Broad Institute
Beta apoptosis: beta cell apoptosis inhibition; INS-1E cytokine-induced death, ATP luminescence, 48 h; percent of positive-control rescue, neutral wells zero; protection from apoptosis, % (no concentration beside the values); 0.8% of 300,000 active; AID 435005;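 active means Every replicate reaches about 75%, or at least half do and their mean reaches it too, limit read from the data; inconclusive means At least half of replicates reach the limit but their mean does not; inactive means Under half of replicates reach the limit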;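 further: 0% = cytokine-treated negative control wells and 100% = positive control rescue; higher means more ATP so stronger rescue from cytokine killing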
PfHsp90 set2: inhibits growth of yeast expressing Plasmodium falciparum Hsp90; inhibition, % at 9.4 µM; S. cerevisiae expressing PfHsp90, BacTiter-Glo ATP, 48 h; yeast lacking PDR1 and PDR3 efflux regulators; 0.32% of 310,000 active;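 active means every replicate shows inhibition above about 80%, whatever the replicate mean, limit read from the data; inconclusive means mean inhibition reaches the set limit but some replicate falls short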;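 further: 0% = DMSO neutral controls and 100% = 20 µM radicicol positive controls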
CSC inhib: cancer stem cell inhibition; inhibition, % at 7.5 µM; cancer stem cell-like cells viability, luminescence; 1.1% of 300,000 active; in the data active means inhibition above about 75%; inconclusive means no clear call, values can overlap the other calls; tested in HMLE shEcad cells
HIF activator: HIF pathway transcriptional activation | U2OS HRE-luciferase reporter, luminescence; normalized: DMSO 0%, desferrioxamine 100% | activation, % at 7.5 µM (by protocol) | 0.32% of 300,000 active | AID 1910;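 active means mean activation of at least 10% of the iron chelator positive control signal, with at least half of replicates also reaching 10%; inconclusive means mean and replicate majority disagree about reaching 10%; inactive means mean and most replicates under 10%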
SKKanGAS inh: inhibitors of SKKanGAS S. pyogenes growth in kanamycin (SK-promoter or general growth effect); BacTiter-Glo, 6 h; inhibition, % at 7.5 µM; 1.3% of 300,000 active; AID 1662;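 active means mean replicate score, as percent of positive control median, at least 50; inconclusive means mean below 50 but one replicate at or above 50; inactive means mean and every replicate below 50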;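 further: strain carries kanamycin resistance gene driven by streptokinase promoter and grows in 40 µg/ml kanamycin; loss of luminescence reflects streptokinase promoter inhibition or plain growth inhibition; 0% = median of DMSO wells and 100% = positive control at its reference dose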
T cruzi inh: T. cruzi replication inhibition; T. cruzi beta-gal in NIH3T3, luminescence, 90 h; inhibition, % (no concentration beside the values); 1.4% of 300,000 active;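 active means mean inhibition across valid replicates above about 55%, limit read from the data; inconclusive means mean below that limit but half or more replicates reach it; inactive means mean below it, under half of replicates reach it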;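 further: signal also drops with host cell toxicity which is not excluded here; 0% = plate median of DMSO wells and 100% = zero luminescence signal; higher percent means less beta-gal luminescence so fewer parasites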
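System: NIH/3T3 fibroblasts plus reporter T. cruzi. Medium: DMEM plus 2% FBS. Probe or stimulus: 5000 reporter trypomastigotes per well. Compound: single 50 nL compound addition per well in DMSO. Incubation: co-culture of at least 90 h after 3 h attachment. Detection: GalScreen β-gal luminescence, detergent lysis, 60 min. Evaluation: parasite load inhibition, %.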
The depositor's hits bear a star; ? = inconclusive; . = no result shown. Sampled rows, rich in hits. Any-hit rate of the full collection: about 3.6%.

SMILES	Beta apoptosis	PfHsp90 set2	CSC inhib	HIF activator	SKKanGAS inh	T cruzi inh
CCOc1ccc(CCNC(=O)COC(=O)/C=C/c2ccccc2OC)cc1OCC	-0.5	.	-5.7	0.1	4.5	1.5
O=C(NN1CCOCC1)c1cc(-c2cccs2)nc2ccccc12	-4.6	2.1	4.6	-0.5	1.5	-33.1
CCOC(=O)c1c(N2C(=O)C=CC2=O)sc(C)c1C	.	153.9*	29.7	0.0	4.0	17.5
CC[C@]12c3[nH]c4cc(-c5ccco5)ccc4c3CCN1C(=O)[C@@H](CC(=O)NCCN1CCOCC1)C[C@@H]2C(=O)N1CCN(C(=O)C2CC2)CC1	.	11.4	.	.	.	.
Cc1cc(O)c(-c2cc(C(=O)Nc3ccc(S(=O)(=O)N4CCOCC4)cc3)[nH]n2)cc1C	4.3	-13.3	70.6	-0.9	12.9	-11.7
OCCN(Cc1cccnc1)Cc1ccccn1	.	-22.2	.	.	.	.
Cc1cc(OCc2cc(C(=O)N3CCC(Oc4cccnc4)CC3)no2)cc(C)c1Cl	.	-2.4	77.0*	0.1	5.6	28.2
Cc1ccc(OCC(=O)O)c(-n2nc3ccccc3n2)c1	-23.6	-27.2	-10.5	0.4	-2.1	-3.1
OC(CNCC1COc2ccccc2O1)COc1ccccc1F (stereo not drawn)	8.0	-1.0	1.6	0.5	-1.3	2.0
OC1CCN(c2c3c(nc4cc(-c5cccc(F)c5)nn24)CCCC3)CC1	.	6.2	.	1.2	8.5	11.8
Cc1c(CCOC(=O)CC23CC4CC(CC(C)(C4)C2)C3)sc[n+]1CC(=O)c1ccccc1	24.4	6.6	99.6*	0.7	13.0	48.0
N#Cc1c(C(F)(F)F)cc(-c2ccco2)nc1SCc1ccncc1	-1.6	-4.7	7.1	0.2	11.2	61.5*
COc1ccc2[nH]c3c(c2c1)CCN1C(=O)C(CC(=O)NCc2ccco2)C[C@H](C(=O)N2CCCCC2)[C@@]31CCc1ccccc1 (stereo partly drawn)	.	1.6	.	.	.	.
O=C(c1cnc(N2CCN(c3ccccn3)CC2)c2ccccc12)N1CCN(c2cccc(Cl)c2)CC1	75.2*	2.7	44.6	-1.3	18.4	7.5
Clc1ccc(CN2C3=NCCCN3c3ccccc32)c(Cl)c1	7.4	6.9	-10.9	1.9	-2.6	20.0
CCOC(=O)c1c(C)[nH]c(C)c1C(=O)CSc1nc2ccccc2c(=O)n1-c1ccc(CC)cc1	109.9*	-5.2	17.0	0.1	14.0	43.1
CCOC(=O)CC(=O)NC1(Cc2ccc(O)cc2)CCCCC1	-0.5	17.6	4.4	0.2	-7.6	-9.9
O=C(COC(=O)c1ccc(Br)cc1)NCc1ccccc1	-3.9	4.1	-7.3	0.0	-7.1	-0.6
O=C(N/N=C/c1cc(Br)ccc1OC(=O)c1ccc(Br)cc1)c1ccncc1	91.9*	-13.6	.	19.3*	42.0	-6.0
CCc1nc2ccccc2c(C(=O)OCc2nc3ccccc3c(=O)[nH]2)c1C	-7.2	3.6	52.2	.	.	.
CN1CCN(NC(=O)c2cn(-c3ccccc3)nc2-c2cccc(Br)c2)CC1	7.3	7.5	21.0	-0.7	-3.3	55.9*
O=C(NCCCN1CCOCC1)c1cc(-c2ccccc2)on1	5.4	-2.5	-8.1	28.1*	3.9	4.7
CCn1nc([N+](=O)[O-])c(C(C#N)c2nc3cc(C(F)(F)F)ccc3s2)c(Cl)c1=O (stereo not drawn)	14.4	-9.5	112.3*	-0.5	28.4	-15.6
c1ccc(CN2CCC(Nc3nc(-c4ccccc4)nc4ccccc34)CC2)cc1	35.1	23.0	139.0*	-1.3	-0.4	25.8
CCn1cnnc1SCC(=O)Nc1ccccc1C(=O)NC1CC1	-5.8	.	2.7	.	.	.
SMILES	Beta apoptosis	PfHsp90 set2	CSC inhib	HIF activator	SKKanGAS inh	T cruzi inh
Cc1cc(C)c2nc(NNC(=O)c3cc(-c4cccs4)nc4ccccc34)sc2c1	.	-202.8	96.8*	0.5	88.6*	46.5
Cc1ccc(NC(=O)C2(NC(=O)c3ccccn3)CCCCC2)cc1Br	0.5	-8.1	-12.7	-0.2	7.0	16.7
Clc1ccc(-c2c[n+](Cc3cccc(Cl)c3)c3n2CCC3)cc1	21.8	11.4	16.8	-0.4	-7.5	59.6*
NC(=S)N/N=C/c1ccc(-n2nncc2-c2ccc(Cl)cc2)cc1	.	-6.9	-6.9	-0.1	-0.9	56.5*
C=CCc1cccc(/C=N/NC(=O)C(=O)Nc2ccc(C)cc2)c1O	.	0.2	9.1	2.3	70.1*	4.4
COc1ccccc1C1=CC(=O)CC(C)(C)C1=O	-4.6	-3.3	3.2	.	.	.
C/C(CCN1CCc2nc(-c3ccccc3)c(-c3ccccc3)cc2C1)=N\O[C@H](C)c1cn([C@H](CO)Cc2ccccc2)nn1	-11.4	.	-14.5	-0.1	3.3	30.7
COc1ccccc1N1CCN(C(=O)c2ccc(CSc3ccccc3)cc2)CC1	7.0	-12.3	57.6	1.2	12.7	3.2
O=C(NC(c1ccccc1)c1ccccc1)C1CCCO1 (stereo not drawn)	-2.1	2.2	-12.7	130.5*	4.3	10.4
C#CCOCCOCCOCCNc1nc(N2CCN(C(=O)CCCCCCCCCCNC(=O)Cn3cc(C[C@@H](C)O)nn3)CC2)nc(N2CCN(C(=O)CCCCCCCCCCNC(=O)[C@@H]([C@H](C)O)n3cc(C)nn3)CC2)n1	51.9	0.5	157.9*	.	.	.
O=C(N/N=C/c1ccc(Br)s1)c1ccccc1[N+](=O)[O-]	0.1	11.8	0.3	-0.8	-4.4	7.5
O=[N+]([O-])c1nn(-c2ccccc2)n(O)c1=NC1CCN(Cc2ccccc2)CC1	59.7	-37.2	16.5	1.2	1.5	76.7*
NS(=O)(=O)c1ccc(CCNC(=O)c2ccc(Cl)c(S(=O)(=O)NCc3ccco3)c2)cc1	-3.9	-2.5	-7.6	.	.	.
Cc1ccc(C(=O)C[n+]2cccc3cc(C)ccc32)cc1	5.9	8.5	-4.1	-0.1	-1.7	58.1*
CCOC(=O)c1ccc(NC(=O)c2sc3nc4n(c(=O)c3c2C)CCC4)cc1	.	-7.1	-2.8	0.0	61.6*	1.2
O=C(Cc1ccccc1F)Nc1cc(S(=O)(=O)N2CCOCC2)ccc1N1CCCC1	-5.7	.	-4.2	.	.	.
Cc1cccn2c(CN3CCCN(C=O)CC3)c(C(=O)N(C)CCc3ccccc3)nc12	-0.5	12.0	-5.3	0.9	7.5	-0.9
O=C(OCn1ncc(Br)c(Br)c1=O)c1c(F)cccc1F	111.8*	.	-3.0	-3.4	10.7	39.1
CCn1c(=NC(=O)CS(=O)(=O)c2ccc(F)cc2)sc2cccc(OC)c21	.	-15.6	-6.6	0.2	5.7	39.3
